Target: T1, DMT1 (SLC11A2) (Homo sapiens, UniProt P49281)
T1 sequence (P49281 1-568): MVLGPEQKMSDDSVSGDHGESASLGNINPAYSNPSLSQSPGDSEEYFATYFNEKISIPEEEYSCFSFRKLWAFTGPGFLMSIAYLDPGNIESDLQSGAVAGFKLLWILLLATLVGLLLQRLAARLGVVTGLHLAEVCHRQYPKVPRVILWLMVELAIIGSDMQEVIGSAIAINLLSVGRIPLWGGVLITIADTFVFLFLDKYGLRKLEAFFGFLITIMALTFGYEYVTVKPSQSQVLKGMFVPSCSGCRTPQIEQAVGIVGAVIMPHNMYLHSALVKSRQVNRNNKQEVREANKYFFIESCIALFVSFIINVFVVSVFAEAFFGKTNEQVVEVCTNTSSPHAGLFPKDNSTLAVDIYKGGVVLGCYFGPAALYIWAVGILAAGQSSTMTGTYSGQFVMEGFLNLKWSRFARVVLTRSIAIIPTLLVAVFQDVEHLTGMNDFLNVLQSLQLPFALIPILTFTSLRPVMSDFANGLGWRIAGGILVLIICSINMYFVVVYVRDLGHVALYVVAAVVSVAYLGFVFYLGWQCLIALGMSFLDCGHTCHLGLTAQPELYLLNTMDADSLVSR
Assay: Radioactive 55Fe uptake assay in HEK293 cells stably overexpressing DMT1
Assay type: cell-based
How it was run: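 HEK293 cells stably expressing human DMT1 (pIRES2 DsRed-Express2, geneticin 500 μg/mL) were seeded at 50,000 cells/well for 24 h. Cells were preincubated 5 min in uptake buffer, pH 5.5, with a range of test compound. ⁵⁵Fe²⁺ (1 μM) with ascorbate and unlabelled Fe²⁺ was then added for 15 min at room temperature. After ice-cold washes, uptake was read by scintillation counting as % of DMSO control. IC50 came from a 4-parameter logistic fit (two experiments in triplicate), and LE was derived from IC50.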

CC1CCc2sc(C(=O)O)cc2C1 (centres unmarked) [compound 2]
IC50: 525 ± 65 µM
ligand efficiency LE (from DMT1 IC50): 0.35 kcal^.mol^−1

From paper PMC8596699 (Chemmedchem, 2021)
